Yeast lifespan up – extends the lifespan of yeast; S. cerevisiae growth with nicotinamide, OD615; deaD strain in restrictive glucose medium; inhibition of the nicotinamide effect, % at 10 µM; hit rate 0.68% among 130,000;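 active means inhibition above a set limit, placed 3 SD over the median of all compounds, cut at about 26% in these data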;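 further: 0% = nicotinamide-treated wells and 100% = cells grown without nicotinamide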
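Assay system: engineered S. cerevisiae DeaD replicative-lifespan strain, galactose-grown log-phase cells; Buffer or medium: CSMM-D glucose medium, restrictive; Probe or stimulus: nicotinamide 1.5 mM; Compound: single dose 10 µM compound, 0.25% DMSO; Schedule: 4 h preincubation then 48 h treatment at 30 °C; Technique: OD615 measurement.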
RAM network inh – blocks the yeast RAM network | S. cerevisiae dse1pr::URA3 reporter, 5-FOA growth OD615, 2 d; analog-sensitive cbk1-as2 kinase mutant strain | inhibition, % at 50 µM | hit rate 1.8% among 190,000 | AID 868;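 active means inhibition above a set limit, 3 SD over mean compound inhibition, cut at about 8.4% in these data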;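 further: 0% = DMSO-only wells with no growth and 100% = 10 µM 1-NA-PP1 full growth; inhibition rescues growth on 5-FOA so higher OD means more RAM inhibition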
SDO1 yeast rescue – restores growth of sdo1-depleted yeast | S. cerevisiae sdo1-depleted JHY4D growth rescue, OD600 30 h; stronger effect = higher value; pdr5 snq2 efflux-pump mutant strain | z-score at 10 µM | hit rate 0.21% among 140,000 | AID 817;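 active means z-score above 3 at both the 24 hr and the 30 hr optical density reads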;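 further: z-score against mean and SD of all compound wells on the same plate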
BB579 growth dn – yeast BB579 growth reduction in restrictive medium; S. cerevisiae BB579 growth, OD615, 48 h; inhibition, % at 10 µM; hit rate 0.51% among 140,000; AID 804;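 active means inhibition above a set limit, 3 SD over the mean compound inhibition, cut at about 44% in these data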
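Test system: Saccharomyces cerevisiae DeaD strain BB579, replicative lifespan model yeast | Buffer or medium: Restrictive CSMM-D medium | Doses: One dose, 10 µM compound with 0.25% DMSO | Incubation: 48 h exposure, 30 °C | Detection: Culture absorbance at 615 nm | Control set: Amphotericin B at 10 µg/mL as positive control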
SDO1 rescue DR – SDO1-depleted yeast growth rescue confirmation | S. cerevisiae JHY4D (SDO1-depleted) growth rescue, OD600, 30 h; stronger effect = higher value; efflux-deficient strain, SNQ2 and PDR5 mutated | shares compounds with SDO1 yeast rescue | hit rate 44% among 440 | OD recovery (test concentration not listed);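 active means yeast growth recovered at 30 hours, either rising with dose fitted slope above 0.001 or with average optical density gain above 0.07, some results past the limit were not filed as active; inactive means growth falling with dose or no effect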;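 further: gain in OD600 from 0 h to 30 h averaged across all seven doses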
RAM efflux-def – restores 5-FOA growth of efflux-deficient yeast. AID 1305. max inhibition, %. shares compounds with RAM network inh. S. cerevisiae efflux-deficient reporter strain, 5-FOA growth OD615, 2 days. 1,200 tested, under 10 active; call rule not given here;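 further: plate controls were vehicle for no effect and reference inhibitor for full effect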
* marks the source's active call; other numbers are inactive results; [ ] = dose if it differs, or a comment. The list is not random: actives were taken first. Their share in the collection is about 2.7%.

What do the screens show for `C=CCSC1=N/C(=C/c2ccsc2)C(=O)N1c1ccccc1`?
Yeast lifespan up: 0; RAM network inh: 14*; SDO1 yeast rescue: -0.77; BB579 growth dn: -51; RAM efflux-def: 2

What do the screens show for `Cc1ccc(C)c(C(=O)COC(=O)c2cc([N+](=O)[O-])ccc2NCCO)c1`?
Yeast lifespan up: -8; RAM network inh: 13*; SDO1 yeast rescue: -0.94; BB579 growth dn: -27; RAM efflux-def: 1

Results for COc1ccc(CNC(=O)COC(=O)c2n[nH]c3ccccc23)cc1 ?
Yeast lifespan up: -17; RAM network inh: 10*; SDO1 yeast rescue: 0.57; BB579 growth dn: -28

How did CC(C)Cn1c(N)c(-c2nc(C(C)C)c(C(=O)c3ccccc3F)s2)c(=O)n(C)c1=O do in these assays?
RAM network inh: 12*; RAM efflux-def: 2

How did O=C(CSc1nn(-c2ccc(Cl)cc2)c(=S)s1)NCC1CCCO1 (stereo not given) do in these assays?
RAM network inh: 3

Results for C/C(=N\OC(=O)c1ccc(Cl)cc1)c1sc(-c2ccccc2)nc1C ?
Yeast lifespan up: 5; RAM network inh: 12*; SDO1 yeast rescue: -0.09; BB579 growth dn: -29; RAM efflux-def: 4

What do the screens show for `COc1cc(/C=N/NC(N)=O)ccc1OC(=O)c1cccs1`?
RAM network inh: 3

What do the screens show for `CC1(c2ccccc2)NC(=O)N(CC#N)C1=O` (stereo not given)?
RAM network inh: 1

What do the screens show for `S=C(NCCC(c1ccccc1)c1ccccc1)Nc1cccc(Cl)c1`?
Yeast lifespan up: 1; RAM network inh: 14*; SDO1 yeast rescue: -0.66; BB579 growth dn: 40; RAM efflux-def: 5

Results for CCCC(c1nnnn1Cc1ccco1)N1CCN(c2cc(Cl)ccc2C)CC1 (stereo not given) ?
Yeast lifespan up: 0; RAM network inh: 21*; SDO1 yeast rescue: -0.96; BB579 growth dn: -65; RAM efflux-def: 2

How did CCN(CC)S(=O)(=O)c1cccc(-c2nnc(SC(C)C(=O)NCCC3=CCCCC3)o2)c1 (stereo not given) do in these assays?
Yeast lifespan up: -12; RAM network inh: 14*; SDO1 yeast rescue: -0.07[3.6 µM]; BB579 growth dn: -26; RAM efflux-def: 9

What do the screens show for `Cc1nn(Cc2ccc(Br)cc2)c(C)c1NC(=O)c1nn(C)cc1Cl`?
Yeast lifespan up: -10; RAM network inh: 0; SDO1 yeast rescue: 15*; BB579 growth dn: 6; SDO1 rescue DR: 0.05

What do the screens show for `Cc1ccc(N(CCC(=O)NC(C)(C)C)S(=O)(=O)c2ccc(C)cc2)cc1`?
RAM network inh: 1

Results for CCOc1cc(/C=N/N=C2/NC(=O)C(CC(=O)O)S2)ccc1OS(=O)(=O)c1ccc(C)cc1 (stereo not given) ?
RAM network inh: 12*; RAM efflux-def: 2

How did Cc1ccc(-n2c(O)c(/C=N/c3ncn[nH]3)c3ccccc3c2=O)cc1 do in these assays?
RAM network inh: 12*; RAM efflux-def: 2

What do the screens show for `COc1ccc(/C=N/OCC(=O)NC(c2ccccc2)c2ccccc2)c(OC)c1`?
Yeast lifespan up: 3; RAM network inh: 12*; SDO1 yeast rescue: -0.81; BB579 growth dn: -18; RAM efflux-def: 3

What do the screens show for `CCc1cc2c(=O)n(CCC(C)C)c(=S)[nH]c2s1`?
RAM network inh: 4

How did COc1ccccc1NC(=O)C1CCCN(S(=O)(=O)c2cnc[nH]2)C1 (stereo not given) do in these assays?
Yeast lifespan up: 7; RAM network inh: 2; SDO1 yeast rescue: 1.5; BB579 growth dn: 29; SDO1 rescue DR: 0.043

How did CN(C)c1nnnn1-c1ccc(Oc2ncc(C(F)(F)F)cc2Cl)cc1 do in these assays?
RAM network inh: 2

What do the screens show for `COc1cccc(/C=C2\SC(=S)N(C(Cc3ccccc3)C(=O)O)C2=O)c1` (stereo not given)?
RAM network inh: 12*; RAM efflux-def: 1

How did C/C(=N\NC(=O)c1cccc(N/N=C(\C)c2cc(O)ccc2O)c1)c1cc(O)ccc1O do in these assays?
RAM network inh: 2

Results for CCOc1ccc(CCNC(=O)C2CCN(C(=O)N(C)C)CC2)cc1OCC ?
Yeast lifespan up: -16; RAM network inh: 3; SDO1 yeast rescue: 2; BB579 growth dn: -46; SDO1 rescue DR: 0.055

Results for O=C(NCc1ccc2c(c1)OCO2)c1cc(-c2ccc(Cl)cc2Cl)on1 ?
Yeast lifespan up: -6; RAM network inh: 8; SDO1 yeast rescue: 0.92; BB579 growth dn: -41; SDO1 rescue DR: 0.024

Results for O=C(CNS(=O)(=O)c1cccc(Cl)c1)OCc1csc(-c2ccccc2)n1 ?
Yeast lifespan up: -7; RAM network inh: 6; SDO1 yeast rescue: -1.1; BB579 growth dn: -33

How did COc1ccc(C)cc1N1C(=N)/C(=C2/Nc3ccccc3S2)C(c2ccccc2)C1=O (stereo not given) do in these assays?
Yeast lifespan up: 26; RAM network inh: 13*; SDO1 yeast rescue: -1.2; BB579 growth dn: -54; RAM efflux-def: 3

How did COc1ccc(CCNC(=O)c2ccc(-c3ccc([N+](=O)[O-])cc3Cl)o2)cc1 do in these assays?
Yeast lifespan up: -1; RAM network inh: 13*; SDO1 yeast rescue: -1.5; BB579 growth dn: -7; RAM efflux-def: 3

How did Cc1ccc(Sc2nc3c(c(=O)[nH]c(=O)n3C)n2CCc2ccccc2)cc1 do in these assays?
Yeast lifespan up: -7; RAM network inh: 3; SDO1 yeast rescue: -1.9; BB579 growth dn: -14

Results for CCCn1c2c(c(O)c(C(=O)Nc3ccccc3)c1=O)CCCC2 ?
Yeast lifespan up: -9; RAM network inh: 12*; SDO1 yeast rescue: 0.35; BB579 growth dn: -11; RAM efflux-def: 7

How did Cc1ccc(N/N=C/c2c(C)c(C#N)c(=O)n(C)c2O)cc1C do in these assays?
RAM network inh: 13*; RAM efflux-def: 2

What do the screens show for `CCOc1ccc(CCN2C(=O)C3C4C=CC(C4)C3C2=O)cc1OCC` (stereo not given)?
Yeast lifespan up: -7; RAM network inh: 1; SDO1 yeast rescue: 0.85; BB579 growth dn: 24; SDO1 rescue DR: 0.069

What do the screens show for `Cc1cccc(OCc2nnc(SCC(=O)c3ccccc3)o2)c1`?
Yeast lifespan up: -8; RAM network inh: 12*; SDO1 yeast rescue: 0.95; BB579 growth dn: -41; RAM efflux-def: 2

What do the screens show for `CCOC(=O)N/N=C(/C)c1ccc(N2C(=O)C3CCCCC3C2=O)cc1` (stereo not given)?
RAM network inh: 2

Results for O=C(CCCOc1ccc(Cl)cc1Cl)N/N=C/c1ccccc1 ?
Yeast lifespan up: -3; RAM network inh: 12*; SDO1 yeast rescue: -0.99; BB579 growth dn: -40; RAM efflux-def: 2

Screening results deposited in PubChem by several laboratories.
